Assays:
Type in all cases: functional
Conditions in all cases: read-out: IZ
[1] = system: Escherichia coli; test: Antibacterial activity against beta-lactamase-positive ESBL-positive Escherichia coli assessed as […] in zone of inhibition at 30 ug by disk diffusion method in presence of clavulanic acid
Summary of the method: (§1)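 ESBL confirmation by disk diffusion using cefotaxime and ceftazidime disks (30 μg each) combined with a 10 μg clavulanic acid disk, compared against the disks alone.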

[2] = system: Klebsiella pneumoniae; test: Antibacterial activity against beta-lactamase-positive ESBL-positive Klebsiella pneumoniae assessed as […] in zone of inhibition at 30 ug by disk diffusion method in presence of clavulanic acid; summary of the method: as §1
[3] = system: Escherichia coli; test: Antibacterial activity against beta-lactamase-positive ESBL-positive Escherichia coli assessed as […] in zone of inhibition at 30 ug by disk diffusion method
Summary of the method: (§2)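 ESBL screen of β-lactamase-positive enteric isolates by disk diffusion using cefotaxime and ceftazidime disks (30 μg each) alone.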

[4] = system: Klebsiella pneumoniae; test: Antibacterial activity against beta-lactamase-positive ESBL-positive sKlebsiella pneumoniae assessed as decrease in zone of inhibition at 30 ug by disk diffusion method; summary of the method: as §2

Measured: zone of inhibition at 30 µg/disc

O=C(O)[C@H]1/C(=C/CO)O[C@@H]2CC(=O)N21 [CLAVULANIC ACID]
≥ 5 mm: [1] | [2] | [3] | [4]

— ChEMBL document CHEMBL1255475, “Mutant prevention concentrations of four carbapenems against gram-negative rods” (2010)
